Most compounds without a hit are left out; they make up all but 5.8% or so of the library.
Pf Dd2 inh: inhibitors of Plasmodium falciparum Dd2 growth; P. falciparum Dd2 growth, SYBR Green, 72 h; active compounds read low; activity change, % at 10 µM; 94,000 tested, 2.3% active; AID 1159554; in the data active means activity change below about -80%; inconclusive means no clear call, values can overlap the other calls
T cruzi growth-1: blocks T. cruzi growth in NIH3T3 culture | T. cruzi beta-gal in NIH3T3, GalScreen luminescence, 90 h | inhibition, % at 8.34 µM | 77,000 tested, 5.9% active;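 active means mean inhibition above about 93%, with at least 55% of replicates each passing it, limit read from the data, passing the limit was not always enough; inconclusive means only one of those two conditions holds; inactive means neither condition holds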
IDH1 mut inh: IDH1 R132H (human) inhibition; inhibition, % at 10 µM; 70,000 tested, 0.18% active; AID 624101; IDH1 R132H reductase, diaphorase/resazurin fluorescence, 60 min; in the data active means inhibition above about 34%; inconclusive means no clear call, values can overlap the other calls; inactive means below about 11%;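 further: 0% = DMSO and 100% = no enzyme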
KDM4C inh: KDM4C (human) demethylase inhibition. Q9H3R0. 96,000 tested, 0.15% active. inhibition, % at 12.5 µM. GST-KDM4C 2-372, H3K9me3 peptide, LANCE TR-FRET;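 active means mean replicate inhibition above about 25%, with at least 55% of replicates also reaching it, limit read from the data, passing the limit was not always enough; inconclusive means only one of those two conditions met; inactive means neither condition met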
Target sequence (Q9H3R0 2-372 limits assumed): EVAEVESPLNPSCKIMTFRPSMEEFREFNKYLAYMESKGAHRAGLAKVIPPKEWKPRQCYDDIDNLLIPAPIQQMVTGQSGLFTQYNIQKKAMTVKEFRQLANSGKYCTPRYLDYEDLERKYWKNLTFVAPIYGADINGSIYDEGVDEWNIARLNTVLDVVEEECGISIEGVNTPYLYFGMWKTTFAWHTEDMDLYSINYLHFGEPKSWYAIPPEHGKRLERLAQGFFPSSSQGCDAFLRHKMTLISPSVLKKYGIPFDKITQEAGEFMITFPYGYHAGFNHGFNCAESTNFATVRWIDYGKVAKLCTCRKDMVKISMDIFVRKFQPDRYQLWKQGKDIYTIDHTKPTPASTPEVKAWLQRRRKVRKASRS
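Material: N-terminal GST-fused human GASC-1 (KDM4C) fragment, residues 2-372. Input: 10 nM enzyme. Incubation: enzyme reaction 30 min, then detection 60 min, both room temperature. Doses: one test concentration per compound. Read-out basis: inhibition from TR-FRET ratio decrease. Detection: LANCE TR-FRET, excitation 340 nm, emissions 618 and 671 nm.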
T cruzi growth-2: inhibitors of T. cruzi proliferation; shares compounds with T cruzi growth-1; T. cruzi beta-gal in NIH3T3, GalScreen luminescence, 90 h; inhibition, % at 8.35 µM; 5,600 tested, 72% active;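 active means mean replicate inhibition above about 95% and at least 55% of replicates individually reaching it, limit read from the data; inconclusive means only one of the two criteria is met; inactive means neither criterion is met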
T cruzi growth-3: inhibitors of T. cruzi proliferation. shares compounds with T cruzi growth-1. T. cruzi beta-gal in NIH3T3, GalScreen luminescence, 90 h. AID 651740. 5,600 tested, 21% active. inhibition, % at 2.09 µM;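 active means mean inhibition above about 95%, with at least 55% of replicates also reaching it, limit read from the data; inconclusive means meets just one of the two conditions; inactive means meets neither condition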;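 further: plate controls were neutral control median for no effect and positive control median for full effect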
NIH3T3 tox: NIH/3T3 (mouse) viability loss. cytotoxicity (signal decrease), % at 8.35 µM. AID 651742. shares compounds with T cruzi growth-1. NIH/3T3 viability, CellTiter-Glo ATP luminescence, 90 h. 5,600 tested, 14% active;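 active means mean signal decrease across replicates above about 35% based on untreated-well scatter, with enough replicates individually passing, limit read from the data; inconclusive means no rule stated though some were filed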;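 further: 0% = median of neutral control wells and 100% = median of positive control wells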
NIH3T3 tox 2: cytotoxicity in mouse NIH/3T3 fibroblasts; shares compounds with T cruzi growth-1; NIH/3T3 viability, CellTiter-Glo ATP luminescence, 90 h; inhibition, % at 24.9 µM; 5,600 tested, 56% active; AID 651744;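 active means mean loss of cell viability signal at or above a set limit, and enough replicates individually reaching it; inconclusive means meets only the mean limit or only the replicate share; inactive means meets neither condition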;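 further: 0% = median of neutral control wells and 100% = median of positive control wells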
Numbers without * were called inactive; ? = inconclusive; · = not tested or not shown; ! = a repeat was not active.

SMILES	Pf Dd2 inh	T cruzi growth-1	IDH1 mut inh	KDM4C inh	T cruzi growth-2	T cruzi growth-3	NIH3T3 tox	NIH3T3 tox 2
CN(C)C(=O)c1ccc(-c2ccc3c(c2)[C@@H]2[C@@H](CCN2C(=O)c2ccc4c(c2)OCO4)[C@@H](CO)N3)cc1	-9	100*	·	0	109*	61	2	1
C[C@H]1CN([C@@H](C)CO)S(=O)(=O)c2ccc(C#Cc3cccc(F)c3)cc2O[C@@H]1CN(C)S(=O)(=O)c1ccccc1F	-69	104*	0	0	104*	103*	23	60*
O=S(=O)(c1ccccc1F)N1CCCCN2[C@H](C1)[C@H](c1ccc(-c3ccncc3)cc1)[C@@H]2CO	9	96*	·	-1	112*	54	7	10
C[C@H](CO)N1C[C@H](C)[C@H](CN(C)C(=O)Nc2ccc(C(F)(F)F)cc2)OCCCC[C@H](C)Oc2ccc(NC(=O)Cc3ccccc3)cc2C1=O	-43	?	·	-1	103*	102*	18	33*
O=C(Nc1cccc(F)c1)N1CCCCN2[C@H](C1)[C@H](c1ccc(C#CC3CC3)cc1)[C@@H]2CO	-6	118*	·	-1	110*	87	10	11
COc1cccc(-c2ccc([C@@H]3[C@@H](CO)N4CCCCN(CC5CCOCC5)C[C@@H]34)cc2)c1	-10	98*	·	·	99*	39	18	54*
C[C@H]1CN([C@@H](C)CO)C(=O)c2cccc(NC(=O)Nc3ccc(C(F)(F)F)cc3)c2O[C@H]1CN(C)Cc1ccc(Oc2ccccc2)cc1	2	93	-4	-1	·	·	·	·
Cc1ccc(S(=O)(=O)Nc2ccc3c(c2)C(=O)N([C@H](C)CO)C[C@@H](C)[C@H](CN(C)S(=O)(=O)c2ccc(Cl)cc2)OCCCC[C@H](C)O3)cc1	-69	·	-1	-2	·	·	·	·
C[C@H](CO)N1C[C@H](C)[C@@H](CN(C)Cc2ccccc2)Oc2cc(Br)ccc2S1(=O)=O	-21	104	0	3	·	·	·	·
COc1ccc(CN(C)C[C@@H]2Oc3ccc(NC(=O)Cc4cn(C)c5ccccc45)cc3CC(=O)N([C@H](C)CO)C[C@@H]2C)cc1	-65	78	-16	-6	·	·	·	·
O=C(Nc1ccccc1F)N1CC(=O)N2[C@H](CO)[C@H](c3ccc(-c4ccccc4)cc3)[C@@H]2C1	-6	·	·	-1	·	·	·	·
CCn1c(SCC(=O)Nc2ccc(Cl)cc2Cl)nnc1-c1ccccc1F	·	·	0	·	·	·	·	·
COc1ccccc1-c1ccc2c(c1)O[C@H](CN(C)C(=O)c1ccncc1)[C@@H](C)CN([C@H](C)CO)S2(=O)=O	6	67	2	1	·	·	·	·
Cc1cccc(-c2ccc([C@@H]3[C@@H](CO)N4CCCCN(C(=O)c5ccncc5)C[C@@H]34)cc2)c1	13	58	·	-1	·	·	·	·
O=C(O)CCCCCCC(=O)N/N=C/c1ccc(S(=O)(=O)O)o1	·	·	0	·	·	·	·	·
O=C(c1cccc(F)c1)N1CCCCN2[C@@H](CO)[C@H](c3ccc(-c4ccncc4)cc3)[C@@H]2C1	-64	109*	·	1	101*	89	11	47*
C[C@H](CO)N1C[C@H](C)[C@@H](CN(C)Cc2ccc(Oc3ccccc3)cc2)Oc2ccc(NC(=O)c3ccncc3)cc2CC1=O	-21	97*	5	-1	111*	40	12	106*
CC(=O)NC[C@H]1[C@@H](c2ccccc2)[C@H](CO)N1C(=O)Cc1cccnc1	-13	66	·	1	·	·	·	·
C[C@H](CO)N1C[C@H](C)[C@H](CN(C)S(=O)(=O)c2cccs2)Oc2c(NC(=O)Nc3ccc(C(F)(F)F)cc3)cccc2C1=O	-39	103*	0	-2	88	58	56*	105*
O=C(C[C@@H]1C[C@H]2c3cc(NC(=O)Nc4ccc(C(F)(F)F)cc4)ccc3O[C@H]2[C@@H](CO)O1)NCc1ccc(Cl)cc1	-4	?	0	0	100*	18	0	4
COc1ccc(S(=O)(=O)N(C)C[C@@H]2Oc3cc(C#CC4CCCC4)ccc3S(=O)(=O)N([C@H](C)CO)C[C@H]2C)cc1	-49	13	0	1	·	·	·	·
C[C@@H]1CCCCO[C@H](CN(C)S(=O)(=O)c2ccc(F)cc2)[C@@H](C)CN([C@H](C)CO)C(=O)c2cc(NC(=O)Nc3ccc(C(F)(F)F)cc3)ccc2O1	-71	103*	1	·	109*	79	16	51*
C[C@@H]1CCCCO[C@H](CN(C)Cc2ccccc2)[C@H](C)CN([C@@H](C)CO)C(=O)c2cc(NS(=O)(=O)c3ccc(Cl)cc3)ccc2O1	-35	102*	0	-2	92	88	28	103*
C[C@@H]1CN([C@@H](C)CO)C(=O)c2cc(C3=CCCCC3)cnc2O[C@H]1CN(C)Cc1cccc(F)c1	-15	115*	-1	-3	105*	26	14	105*
C[C@@H]1CN([C@H](C)CO)S(=O)(=O)c2ccc(C#CC3CCCC3)cc2O[C@H]1CN(C)C(=O)C1CC1	-43	-23	·	-2	·	·	·	·
SMILES	Pf Dd2 inh	T cruzi growth-1	IDH1 mut inh	KDM4C inh	T cruzi growth-2	T cruzi growth-3	NIH3T3 tox	NIH3T3 tox 2
Cc1ccc(S(=O)(=O)N(C)C[C@H]2OCCCC[C@@H](C)Oc3ccc(NS(=O)(=O)c4ccc(F)cc4)cc3C(=O)N([C@H](C)CO)C[C@H]2C)cc1	-76	109*	-1	-1	103*	?	-19	-30
C[C@H](CO)N1C[C@H](C)[C@H](CN(C)C(=O)Nc2ccc3c(c2)OCO3)OCCCC[C@H](C)Oc2ccc(NC(=O)Nc3ccc(F)cc3)cc2C1=O	-11	104*	·	1	108*	89	7	7
COc1ccc(S(=O)(=O)N(C)C[C@H]2Oc3cc(C4=CCCC4)ccc3S(=O)(=O)N([C@H](C)CO)C[C@H]2C)cc1	-38	122*	0	4	103*	61	22	57*
CO[C@@H]1CN(C)C(=O)c2cc(NC(=O)c3ccccc3F)ccc2OC[C@@H](C)N(C(=O)c2ccccc2F)C[C@H]1C	-8	?	0	1	87	51	-1	12
COC(=O)c1sc(NC(=S)Nc2ccc(Cl)cn2)c(C(=O)OC)c1C	·	·	0	·	·	·	·	·
Cc1noc(C)c1S(=O)(=O)N(C)C[C@H]1OCCCC[C@H](C)Oc2ccc(NC(=O)Nc3ccc4c(c3)OCO4)cc2C(=O)N([C@@H](C)CO)C[C@@H]1C	-78	?	1	-1	106*	4	0	-3
C[C@@H]1CCCCO[C@H](CN(C)Cc2ccc(C(F)(F)F)cc2)[C@@H](C)CN([C@H](C)CO)C(=O)c2cc(NC(=O)Nc3ccccc3)ccc2O1	48	96*	-1	0	98*	111*	25	20
